Measurements published in ChEMBL document CHEMBL1687778, “Genetic determinants involved in the susceptibility of Pseudomonas aeruginosa to beta-lactam antibiotics” (2010).
Converted amounts (≈) assume the structure as drawn.

Experiments:
Pseudomonas aeruginosa [1] = assay: Antimicrobial activity against Pseudomonas aeruginosa PA14 PA3721 harboring nalC mutant gene by Etest method; type: functional
How it was run: (§1)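 Etest MIC. Overnight LB cultures at 37°C were diluted in sterile 0.85% NaCl to about 1 × 10^7 CFU/ml. 100 µl was spread on Mueller-Hinton agar, one strip was placed per plate, and plates were incubated at 37°C for 18 h. Equal cell numbers were seeded per plate, and results were verified in triplicate. PA14 wild type was included in each set as a susceptibility control.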

Pseudomonas aeruginosa [2] = assay: Antimicrobial activity against Pseudomonas aeruginosa PA14 PA0770 harboring rnc mutant gene by Etest method; type: functional
How it was run: (§2)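 Overnight LB cultures (37°C) diluted in sterile 0.85% NaCl to about 1 × 10^7 CFU/ml. 100 µl spread on Mueller-Hinton agar, one Etest strip per plate, 18 h at 37°C. Ceftazidime, imipenem and meropenem tested. Wild-type PA14 plate included in each set. Each mutant verified in triplicate.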

Pseudomonas aeruginosa [3] = assay: Antimicrobial activity against Pseudomonas aeruginosa PA14 PA3589 harboring mutation in acetyl-coenzyme A (CoA) acetyltransferase (thiolase) by Etest method; type: functional; how it was run: as §1
[4] = system: Pseudomonas aeruginosa PA14; assay: Activity of Beta-lactamase in Pseudomonas aeruginosa PA14 PA4020 harboring mpl mutant gene assessed as nitrocefin hydrolysis per mg of protein by spectrophotometry
How it was run: (§3)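 Cells grown to OD600 1.0, pelleted and resuspended in 0.1 M KH2PO4-Na2HPO4 pH 7.0. Crude extract made by two freeze-thaw cycles plus sonication on ice. β-Lactamase read as absorbance change at 485 nm with 50 µM nitrocefin in the same pH 7.0 phosphate buffer. Extract protein measured by BCA against a bovine serum albumin standard.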

Pseudomonas aeruginosa [5] = assay: Antimicrobial activity against Pseudomonas aeruginosa PA14 PA4069 harboring mutation in putative dTDP-4-rhamnose reductase-related protein by Etest method; type: functional; how it was run: as §1
Pseudomonas aeruginosa [6] = assay: Antimicrobial activity against Pseudomonas aeruginosa PA14 PA2615 harboring ftsK mutant gene by Etest method; type: functional; how it was run: as §2
Pseudomonas aeruginosa [7] = assay: Antimicrobial activity against Pseudomonas aeruginosa PA14 PA1483 harboring cycH mutant gene by Etest method; type: functional; how it was run: as §2
[8] = system: Pseudomonas aeruginosa PAO1; assay: Activity of Beta-lactamase in Pseudomonas aeruginosa PAO1 PA4109 harboring ampR mutant gene assessed as nitrocefin hydrolysis per mg of protein by spectrophotometry; how it was run: as §3
Pseudomonas aeruginosa [9] = assay: Antimicrobial activity against Pseudomonas aeruginosa PA14 PA3667 harboring mutation in putative cysteine sulfinate desulfinase by Etest method; type: functional; how it was run: as §1
Pseudomonas aeruginosa [10] = assay: Antimicrobial activity against Pseudomonas aeruginosa PA14 PA14_23430 harboring mutation in putative heparinase by Etest method; type: functional; how it was run: as §2
Pseudomonas aeruginosa [11] = assay: Antimicrobial activity against Pseudomonas aeruginosa PA14 PA14_23420 harboring mutation in putative zinc-binding dehydrogenase by Etest method; type: functional; how it was run: as §2
Pseudomonas aeruginosa [12] = assay: Antimicrobial activity against Pseudomonas aeruginosa PA14 PA2797 harboring mutation in putative anti-anti-sigma factor by Etest method; type: functional; how it was run: as §2
Pseudomonas aeruginosa [13] = assay: Antimicrobial activity against Pseudomonas aeruginosa PA14 PA1195 harboring mutation in putative dimethylarginine dimethylaminohydrolase by Etest method; type: functional; how it was run: as §2
Pseudomonas aeruginosa [14] = assay: Antimicrobial activity against Pseudomonas aeruginosa PA14 PA4393 harboring mutation in putative permease by Etest method; type: functional; how it was run: as §1
Pseudomonas aeruginosa [15] = assay: Antimicrobial activity against Pseudomonas aeruginosa PA14 PA3262 harboring fklB mutant gene by Etest method; type: functional; how it was run: as §1
Pseudomonas aeruginosa [16] = assay: Antimicrobial activity against Pseudomonas aeruginosa PA14 PA0420 harboring bioA mutant gene by Etest method; type: functional; how it was run: as §2
[17] = system: Pseudomonas aeruginosa PAO1; assay: Activity of Beta-lactamase in Pseudomonas aeruginosa PAO1 PA3047 harboring dacB mutant gene assessed as nitrocefin hydrolysis per mg of protein by spectrophotometry; how it was run: as §3
Pseudomonas aeruginosa [18] = assay: Antimicrobial activity against Pseudomonas aeruginosa PA14 PA4269 harboring rpoC mutant gene by Etest method; type: functional; how it was run: as §1
[19] = system: Pseudomonas aeruginosa PAO1; assay: Activity of Beta-lactamase in Pseudomonas aeruginosa PAO1 PA4522 harboring ampD mutant gene assessed as nitrocefin hydrolysis per mg of protein by spectrophotometry; how it was run: as §3
Pseudomonas aeruginosa [20] = assay: Antimicrobial activity against Pseudomonas aeruginosa PA14 PA4088 harboring mutation in putative aminotransferase by Etest method; type: functional; how it was run: as §1
Pseudomonas aeruginosa [21] = assay: Antimicrobial activity against Pseudomonas aeruginosa PA14 PA0667 harboring mutation in putative metallopeptidase by Etest method; type: functional; how it was run: as §2
Pseudomonas aeruginosa [22] = assay: Antimicrobial activity against Pseudomonas aeruginosa PA14 PA5174 harboring mutation in putative beta-ketoacyl synthase by Etest method; type: functional; how it was run: as §1
Pseudomonas aeruginosa [23] = assay: Antimicrobial activity against Pseudomonas aeruginosa PA14 PA5443 harboring uvrD mutant gene by Etest method; type: functional; how it was run: as §1
Pseudomonas aeruginosa [24] = assay: Antimicrobial activity against Pseudomonas aeruginosa PA14 PA3247 harboring mutation in putative aspartyl aminopeptidase by Etest method; type: functional; how it was run: as §2
[25] = system: Pseudomonas aeruginosa PA14; assay: Activity of Beta-lactamase in Pseudomonas aeruginosa PA14 PA3047 harboring complemented dacB mutant gene assessed as nitrocefin hydrolysis per mg of protein by spectrophotometry; how it was run: as §3
Pseudomonas aeruginosa [26] = assay: Antimicrobial activity against Pseudomonas aeruginosa PA14 PA1348 harboring mutation in conserved hypothetical protein by Etest method; type: functional; how it was run: as §2
Pseudomonas aeruginosa [27] = assay: Antimicrobial activity against Pseudomonas aeruginosa PA14 PA5003 harboring mutation in conserved hypothetical protein by Etest method; type: functional; how it was run: as §1
Pseudomonas aeruginosa [28] = assay: Antimicrobial activity against Pseudomonas aeruginosa PA14 PA4745 harboring nusA mutant gene by Etest method; type: functional; how it was run: as §1
[29] = system: Pseudomonas aeruginosa PA14; assay: Activity of Beta-lactamase in Pseudomonas aeruginosa PA14 PA3047 harboring dacB mutant gene assessed as nitrocefin hydrolysis per mg of protein by spectrophotometry; how it was run: as §3
Pseudomonas aeruginosa [30] = assay: Antimicrobial activity against Pseudomonas aeruginosa PA14 PA0807 harboring ampDh3 mutant gene by Etest method; type: functional; how it was run: as §2
[31] = system: Pseudomonas aeruginosa PA14; assay: Activity of Beta-lactamase in Pseudomonas aeruginosa PA14 PA4020 harboring complemented mpl mutant gene assessed as nitrocefin hydrolysis per mg of protein by spectrophotometry; how it was run: as §3
Pseudomonas aeruginosa [32] = assay: Antimicrobial activity against Pseudomonas aeruginosa PA14 PA3145 harboring wbpL mutant gene by Etest method; type: functional; how it was run: as §2
Pseudomonas aeruginosa [33] = assay: Antimicrobial activity against Pseudomonas aeruginosa PA14 PA14_15600 harboring mutation in conserved hypothetical protein by Etest method; type: functional; how it was run: as §2
Pseudomonas aeruginosa [34] = assay: Antimicrobial activity against Pseudomonas aeruginosa PA14 PA14_59780 harboring rcsC mutant gene by Etest method; type: functional; how it was run: as §2
Pseudomonas aeruginosa [35] = assay: Antimicrobial activity against Pseudomonas aeruginosa PA14 PA0479 harboring mutation in putative transcriptional regulator, LysR family by Etest method; type: functional; how it was run: as §2
[36] = system: Pseudomonas aeruginosa PA14; assay: Activity of wild type Pseudomonas aeruginosa PA14 Beta-lactamase assessed as nitrocefin hydrolysis per mg of protein by spectrophotometry; how it was run: as §3
Pseudomonas aeruginosa [37] = assay: Antimicrobial activity against Pseudomonas aeruginosa PA14 PA14_06490 harboring mutation in hypothetical protein by Etest method; type: functional; how it was run: as §2
Pseudomonas aeruginosa [38] = assay: Antimicrobial activity against Pseudomonas aeruginosa PA14 PA4109 harboring ampR mutant gene by Etest method; type: functional; how it was run: as §1
Pseudomonas aeruginosa [39] = assay: Antimicrobial activity against Pseudomonas aeruginosa PA14 PA3050 harboring pyrD mutant gene by Etest method; type: functional; how it was run: as §2
[40] = system: Pseudomonas aeruginosa PAO1; assay: Activity of wild type Pseudomonas aeruginosa PAO1 Beta-lactamase assessed as nitrocefin hydrolysis per mg of protein by spectrophotometry; how it was run: as §3

CC(C)(O/N=C(\C(=O)N[C@@H]1C(=O)N2C(C(=O)[O-])=C(C[n+]3ccccc3)CS[C@H]12)c1csc(N)n1)C(=O)O [CEFTAZIDIME]
MIC (Pseudomonas aeruginosa [1]): 1.5 µg/mL (≈ 2.74 µM) | MIC (Pseudomonas aeruginosa [2]): 0.5 µg/mL (≈ 0.915 µM) | MIC (Pseudomonas aeruginosa [3]): 2 µg/mL (≈ 3.66 µM) | Activity [4]: 96 nmol/min | MIC (Pseudomonas aeruginosa [5]): 0.75 µg/mL (≈ 1.37 µM) | MIC (Pseudomonas aeruginosa [6]): 0.25 µg/mL (≈ 0.457 µM) | MIC (Pseudomonas aeruginosa [7]): 0.5 µg/mL (≈ 0.915 µM) | Activity [8]: 111 nmol/min | MIC (Pseudomonas aeruginosa [9]): 3 µg/mL (≈ 5.49 µM) | MIC (Pseudomonas aeruginosa [10]): 2 µg/mL (≈ 3.66 µM) | MIC (Pseudomonas aeruginosa [11]): 2 µg/mL (≈ 3.66 µM) | MIC (Pseudomonas aeruginosa [12]): 3 µg/mL (≈ 5.49 µM) | MIC (Pseudomonas aeruginosa [13]): 0.5 µg/mL (≈ 0.915 µM) | MIC (Pseudomonas aeruginosa [14]): 0.75 µg/mL (≈ 1.37 µM) | MIC (Pseudomonas aeruginosa [15]): 0.75 µg/mL (≈ 1.37 µM) | MIC (Pseudomonas aeruginosa [16]): 0.5 µg/mL (≈ 0.915 µM) | Activity [17]: 274 nmol/min | MIC (Pseudomonas aeruginosa [18]): 0.5 µg/mL (≈ 0.915 µM) | Activity [19]: 74 nmol/min | MIC (Pseudomonas aeruginosa [20]): 0.25 µg/mL (≈ 0.457 µM) | MIC (Pseudomonas aeruginosa [21]): 2 µg/mL (≈ 3.66 µM) | MIC (Pseudomonas aeruginosa [22]): 1 µg/mL (≈ 1.83 µM) | MIC (Pseudomonas aeruginosa [23]): 1.5 µg/mL (≈ 2.74 µM) | MIC (Pseudomonas aeruginosa [24]): 2 µg/mL (≈ 3.66 µM) | Activity [25]: 3.8 nmol/min | MIC (Pseudomonas aeruginosa [26]): 1.5 µg/mL (≈ 2.74 µM) | MIC (Pseudomonas aeruginosa [27]): 3 µg/mL (≈ 5.49 µM) | MIC (Pseudomonas aeruginosa [28]): 0.75 µg/mL (≈ 1.37 µM) | Activity [29]: 110 nmol/min | MIC (Pseudomonas aeruginosa [30]): 0.75 µg/mL (≈ 1.37 µM) | Activity [31]: 7.3 nmol/min | MIC (Pseudomonas aeruginosa [32]): 2 µg/mL (≈ 3.66 µM) | MIC (Pseudomonas aeruginosa [33]): 1.5 µg/mL (≈ 2.74 µM) | MIC (Pseudomonas aeruginosa [34]): 0.38 µg/mL (≈ 0.695 µM) | MIC (Pseudomonas aeruginosa [35]): 2 µg/mL (≈ 3.66 µM) | Activity [36]: 4.9 nmol/min | MIC (Pseudomonas aeruginosa [37]): 2 µg/mL (≈ 3.66 µM) | MIC (Pseudomonas aeruginosa [38]): 4 µg/mL (≈ 7.32 µM) | MIC (Pseudomonas aeruginosa [39]): 0.5 µg/mL (≈ 0.915 µM) | Activity [40]: 6.9 nmol/min
